Test results taken from ChEMBL document CHEMBL4732173, “Easily accessed nitroquinolones exhibiting potent and selective anti-tubercular activity” (Eur J Med Chem, 2021).
≈ marks a conversion by molar mass, not a printed value.

What follows are compounds tested on Mycobacterium tuberculosis (assay: Antitubercular activity against Mycobacterium tuberculosis harboring gfp reporter gene and DrpE1 mutation assessed as inhibition of bacterial growth incubated for 14 days by fluorescence based analysis). Settings: time 14 day.
Assay type: functional
`COCCNC(=O)c1cn(Cc2ccc(F)cc2)c2ccc([N+](=O)[O-])cc2c1=O` was tested, and the MIC90 was 62.5 µM (≈ 25 µg/mL).

Each compound was assayed on Mycobacterium tuberculosis (assay: Antitubercular activity against Mycobacterium tuberculosis harboring gfp reporter gene and wild type DrpE1 assessed as inhibition of bacterial growth incubated for 14 days by fluorescence based analysis). Settings: 336 h, time 14 day.
Assay type: functional
In short: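 Controls were rifampicin at 2× MIC and 5% DMSO. Plates ran 14 days at 37 °C, 5% CO2, with GFP read at ex 485/em 520. Data were normalised and curve-fitted (Levenberg-Marquardt). MIC90 is the lowest concentration inhibiting >90% of growth.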
For `N#Cc1cccc(Cn2cc(C(=O)NCCOCCO)c(=O)c3cc([N+](=O)[O-])ccc32)c1`, the MIC90 was 15 µM (≈ 6.54 µg/mL). `N#Cc1cccc(Cn2cc(C(=O)NCCNCCO)c(=O)c3cc([N+](=O)[O-])ccc32)c1` was tested, and the MIC90 was 3.69 µM (≈ 1.61 µg/mL). Compound `O=C(NO)c1cn(Cc2cccc(Cl)c2)c2ccc([N+](=O)[O-])cc2c1=O` has an MIC90 of 125 µM (≈ 46.7 µg/mL). Compound `O=C(NCCNCCO)c1cn(Cc2ccc(F)cc2)c2ccc([N+](=O)[O-])cc2c1=O` has an MIC90 of 0.919 µM (≈ 0.394 µg/mL). `O=C(NCCN1CCOCC1)c1cn(Cc2cccc(Cl)c2)c2ccc([N+](=O)[O-])cc2c1=O` was tested, and the MIC90 was 31.9 µM (≈ 15 µg/mL). `O=C(NCCOCCO)c1cn(Cc2ccc(F)cc2)c2ccc([N+](=O)[O-])cc2c1=O` showed an MIC90 of 8.08 µM (≈ 3.47 µg/mL). Compound `CCOC(=O)c1c[nH]c2c(C(F)(F)F)cc([N+](=O)[O-])cc2c1=O` has an MIC90 of 1.84 µM (≈ 0.609 µg/mL). Compound `COCCNC(=O)c1cn(Cc2cccc(Cl)c2)c2ccc([N+](=O)[O-])cc2c1=O` has an MIC90 of 0.675 µM (≈ 0.281 µg/mL). `O=C(NCCNCCO)c1cn(Cc2cccc(F)c2)c2ccc([N+](=O)[O-])cc2c1=O` was tested, and the MIC90 was 3.7 µM (≈ 1.59 µg/mL). Work on `O=C(NCCN1CCOCC1)c1cn(Cc2cccc(Br)c2)c2ccc([N+](=O)[O-])cc2c1=O` yielded an MIC90 greater than 125 µM. `N#Cc1cccc(Cn2cc(C(=O)NO)c(=O)c3cc([N+](=O)[O-])ccc32)c1` gave an MIC90 greater than 125 µM. `COCCNC(=O)c1cn(Cc2cccc(C#N)c2)c2ccc([N+](=O)[O-])cc2c1=O` showed an MIC90 greater than 125 µM. `O=C(NO)c1cn(Cc2cccc(F)c2)c2ccc([N+](=O)[O-])cc2c1=O` showed an MIC90 greater than 125 µM. Work on `O=C(NCCN1CCOCC1)c1cn(Cc2cccc(F)c2)c2ccc([N+](=O)[O-])cc2c1=O` yielded an MIC90 greater than 125 µM. For `N#Cc1cccc(Cn2cc(C(=O)O)c(=O)c3cc([N+](=O)[O-])ccc32)c1`, the MIC90 was greater than 125 µM. Compound `COCCNC(=O)c1cn(Cc2cccc(F)c2)c2ccc([N+](=O)[O-])cc2c1=O` has an MIC90 greater than 125 µM. `COCCNC(=O)c1cn(Cc2ccc(F)cc2)c2ccc([N+](=O)[O-])cc2c1=O` was tested, and the MIC90 was less than 0.244 µM. `O=C(NO)c1cn(Cc2cccc(Br)c2)c2ccc([N+](=O)[O-])cc2c1=O` gave an MIC90 greater than 125 µM. Compound `O=C(NCCOCCO)c1cn(Cc2cccc(Cl)c2)c2ccc([N+](=O)[O-])cc2c1=O` has an MIC90 of 16 µM (≈ 7.15 µg/mL). For `O=C(NCCOCCO)c1cn(Cc2cccc(F)c2)c2ccc([N+](=O)[O-])cc2c1=O`, the MIC90 was greater than 125 µM. Compound `COCCNC(=O)c1cn(Cc2ccc(C#N)cc2)c2ccc([N+](=O)[O-])cc2c1=O` has an MIC90 greater than 125 µM. For `N#Cc1ccc(Cn2cc(C(=O)NCCOCCO)c(=O)c3cc([N+](=O)[O-])ccc32)cc1`, the MIC90 was 14 µM (≈ 6.11 µg/mL). With `N#Cc1ccc(Cn2cc(C(=O)NCCNCCO)c(=O)c3cc([N+](=O)[O-])ccc32)cc1` the MIC90 was greater than 125 µM. For `NNC(=O)c1ccncc1` [ISONIAZID], the MIC90 was 0.2 µM (≈ 0.0274 µg/mL). For `CO[C@H]1/C=C/O[C@@]2(C)Oc3c(C)c(O)c4c(O)c(c(/C=N/N5CCN(C)CC5)c(O)c4c3C2=O)NC(=O)/C(C)=C\C=C\[C@H](C)[C@H](O)[C@@H](C)[C@@H](O)[C@@H](C)[C@H](OC(C)=O)[C@@H]1C` [RIFAMPIN], the MIC90 was 0.01 µM (≈ 0.00823 µg/mL).
